Cardio protect: modulators protecting cardiomyocytes from myocardial damage | H9c2 cardiomyocytes, H2O2 injury protection, ATPLite, 2 h | protection from H2O2 cell death, % at 20 µM | hit rate 0.63% among 360,000;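 active = compounds giving at least 50% protection of heart cells from peroxide-induced death in the single-dose screen, raw or plate-pattern-corrected value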;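 note: 0% = DMSO wells with peroxide and 100% = DMSO wells without peroxide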
HKDC1 inh: blocks human hexokinase HKDC1 activity. Q2TB90. recombinant HKDC1, G6PDH/diaphorase resazurin coupled fluorescence. inhibition, % at 20 µM. hit rate 0.16% among 340,000;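 active = inhibition above about 35% when tested at 20 µM, limit read from the data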;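 note: plate controls were DMSO wells with enzyme for no effect and DMSO wells lacking enzyme for full effect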
Target sequence (Q2TB90 whole entry, looked up): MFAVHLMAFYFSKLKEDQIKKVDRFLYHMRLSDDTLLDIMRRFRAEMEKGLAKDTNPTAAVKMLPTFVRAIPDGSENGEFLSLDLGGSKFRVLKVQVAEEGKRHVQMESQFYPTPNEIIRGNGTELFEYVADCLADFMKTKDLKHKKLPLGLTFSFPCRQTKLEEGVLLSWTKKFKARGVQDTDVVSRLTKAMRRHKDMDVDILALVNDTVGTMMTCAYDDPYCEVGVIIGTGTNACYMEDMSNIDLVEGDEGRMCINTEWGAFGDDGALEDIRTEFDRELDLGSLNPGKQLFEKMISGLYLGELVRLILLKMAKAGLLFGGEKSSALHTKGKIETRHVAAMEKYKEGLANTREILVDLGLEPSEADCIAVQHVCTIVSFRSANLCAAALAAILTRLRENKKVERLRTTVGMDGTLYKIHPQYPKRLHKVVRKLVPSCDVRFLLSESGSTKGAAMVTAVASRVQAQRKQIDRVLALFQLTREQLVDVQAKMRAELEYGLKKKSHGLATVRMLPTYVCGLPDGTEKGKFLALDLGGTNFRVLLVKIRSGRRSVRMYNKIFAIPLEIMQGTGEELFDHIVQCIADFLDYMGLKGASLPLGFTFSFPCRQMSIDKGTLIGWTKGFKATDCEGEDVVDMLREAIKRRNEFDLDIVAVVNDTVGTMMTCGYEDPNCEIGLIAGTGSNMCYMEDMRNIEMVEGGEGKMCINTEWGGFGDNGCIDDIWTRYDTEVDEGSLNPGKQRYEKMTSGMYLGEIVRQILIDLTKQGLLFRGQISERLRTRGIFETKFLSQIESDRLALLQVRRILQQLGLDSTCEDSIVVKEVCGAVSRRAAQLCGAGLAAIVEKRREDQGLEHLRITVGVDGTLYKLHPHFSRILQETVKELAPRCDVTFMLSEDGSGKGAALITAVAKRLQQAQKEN
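Assay system: recombinant HKDC1 hexokinase; detection: coupled resazurin fluorescence, excitation 525 nm, emission 613 nm; benchmarks: DMSO-plus-enzyme-mix negative control, buffer-substituted positive control; compound dosing: single 20 µM dose; schedule: 90 min at room temperature in dark; also added: glucose plus 1 mM ATP as hexokinase substrates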
Beta2AR agonist: agonists of human beta-2 adrenergic receptor inducing internalization; hit rate 0.43% among 340,000; Am2.2-beta2AR cells, FAP receptor internalization, flow cytometry; AID 504454; response, % (no concentration beside the values); P07550;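 active = response above a set limit, near 3 SD of response in nonfluorescent compounds, cut at about 42% in these data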
UCH37 inh: blocks the human deubiquitinase UCH37 | purified proteasome/UCH37, Ub-AMC cleavage fluorescence | Q9Y5K5 | hit rate 0.33% among 330,000 | inhibition, % (concentration not given with the values);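 active = mean inhibition over replicate wells above about 20%, limit read from the data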;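 note: 0% = compound-free wells with enzyme and 100% = wells lacking proteasome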
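system = Proteasome-associated human UCH37 deubiquitinase | amount = 0.15 nM proteasome as dispensed | medium = pH 7.4 Tris-HCl (50 mM) with ovalbumin, ATP-MgCl2, DTT | incubation = 30 min preincubation with enzyme, 25 min cleavage at room temperature | detection = AMC fluorescence 355/460 nm | read-out basis = percent inhibition | controls = no-proteasome and no-compound wells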
aDG glyco up: increases alpha dystroglycan glycosylation | Pro5-aDG cells, alpha-DG glycosylation AlphaScreen (IIH6); 0% Pro5, 100% B10-LARGE cell signal | activation, % at 10 µM | hit rate 0.22% among 360,000 | AID 624168;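 active = activation of at least 8% versus controls, or a plate z-score of at least 8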;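 note: Pro5 are CHO cells carrying HIG-tagged alpha-DG that lacks glycosylation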
PfGluPho inh: PfG6PD (Plasmodium falciparum) enzyme inhibition | PfGluPho enzyme, NADPH resazurin-diaphorase fluorescence | inhibition, % at 20 µM | hit rate 0.78% among 350,000;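 active = inhibition reaching at least a set limit at 20 µM in the primary screen, cut at about 59% in these data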;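 note: 0% = DMSO wells with substrate and 100% = DMSO wells lacking glucose-6-phosphate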
HKDC1 act conf: HKDC1 (human) activation, single-dose confirmed; inhibition, % at 20 µM; shares compounds with HKDC1 inh; hit rate 14% among 740; AID 504708; recombinant HKDC1, G6PDH/diaphorase resazurin fluorescence; active compounds read low;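 active = inhibition at or below a set negative limit, negative inhibition meaning the enzyme was activated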
* marks the source's active call; other numbers are inactive results; i = inactive; / = no result shown. In the library only some 2.1% were active in any assay of this set; here they are far more common.

SMILES	Cardio protect	HKDC1 inh	Beta2AR agonist	UCH37 inh	aDG glyco up	PfGluPho inh	HKDC1 act conf
COc1cc(C2Nc3ccc4ncccc4c3C3=C2C(=O)CC(C)(C)C3)cc(OC)c1O (stereo not given)	-5	4	-14	2	0	35	/
Cc1ccc(NC(=O)CN2C(=O)S/C(=C\c3cccn3-c3cccc(C(=O)O)c3)C2=O)c(C)c1	-2	33	4	-50	0	-40	-23
CCOC(=O)C1=C(Cc2ccc(OC)cc2)C(=O)c2ccccc2C1=O	-20	71*	-77	-71	0	95*	56
COc1cc(OC)cc(C(=O)NC(=S)NNC(=O)c2cnccn2)c1	43	-42	4	/	0	-3	-40*
O=C(NCCC(=O)N1CCCC(C(F)(F)F)C1)c1ccc(Br)cc1 (stereo not given)	-6	36*	-12	3	0	13	-12
CC(=NNC(=O)C1CC1)c1ccc(OC(F)F)cc1OC(F)F	/	/	/	0	/	/	/
CCN(CC(=O)Nc1c(F)cccc1F)C(=O)/C=C/c1ccc2ccccc2n1	-2	33	1	/	0	-2	13
O=C(Cn1nc(C(=O)O)c2ccccc2c1=O)c1c[nH]c2ccccc12	57*	-6	7	4	0	10	/
COc1ccc([C@@H]2C[C@H](c3ccccc3)Oc3cc(OC)c(OC)c(OC)c32)cc1	-12	37*	3	5	0	18	-1
COc1ccc(C=NNC(=O)C[n+]2ccccc2)c(OC)c1	/	/	/	3	/	/	/
CC1C/C(=C\c2cccnc2)C(=O)/C(=C/c2cccnc2)C1 (stereo not given)	-18	40*	13	8	0	4	23
COc1cc(C(=O)ON=C2C=C(C)C(=O)C=C2C)cc(OC)c1OC	/	/	/	4	/	/	/
Clc1ccc(C2=NNC(=NCc3ccc4c(c3)OCO4)SC2)cc1	5	-17	34	3	0	44	/
Cn1ccsc1=NC(=O)Nc1cccc(C(F)(F)F)c1	/	/	/	0	/	/	/
NC(N)=NN=Cc1ccc(OCc2ccc(Cl)cc2)cc1	/	/	/	6	/	/	/
CCOc1ccc(N2CSC3=C(C#N)C(c4ccco4)CC(=O)N3C2)cc1 (stereo not given)	1	-1	4	1	0	4	/
COC(=O)c1sc(NC(=O)CSc2nc3nc(C)cc(C)n3n2)c(C(=O)OC)c1C	14	35*	-2	6	0	44	26
CC(=NNC(=S)Nc1cccc(Cl)c1)c1ccccn1	41	-46	4	/	-1	35	-63*
O=C1CSC(=S)N1N=Cc1ccccc1O	25	-42	2	/	0	47	-9
Oc1ccc(C(=S)N2CCN(Cc3ccccc3)CC2)cc1	2	-6	1	4	0	54	/
COC1=CC(=O)C=C(OC)C1=O	-47	66*	53*	/	0	125*	75
COc1ccc(C=NOC(=O)c2ccc(Cl)cc2)c(Cl)c1OC	/	/	/	2	/	/	/
COc1ccc(-c2cc3ccccc3[nH]2)cc1	-8	39*	3	2	0	16	31
O=C(O)c1ccc(NC2=C/C(=N/S(=O)(=O)c3ccccc3)c3ccccc3C2=O)cc1	-24	72*	23	/	5	107*	76
O=S(=O)(O)c1ccc(O)c2cc(Nc3ccccc3)ccc12	-4	65*	-4	1	0	39	44
SMILES	Cardio protect	HKDC1 inh	Beta2AR agonist	UCH37 inh	aDG glyco up	PfGluPho inh	HKDC1 act conf
CC12CCC(C(=O)N/N=C/c3ccc(O)cc3O)(OC1=O)C2(C)C (stereo not given)	37	-39	-5	/	0	-44	-35*
Cc1ccc(C=NNC(=O)c2cncc(Br)c2)o1	/	/	/	9	/	/	/
Cc1cccc(N=C2NN=C(c3c(C)[nH]c4ccccc34)CS2)c1	-5	-41	-2	3	1	28	-18
O=C(C1=C(O)C(=O)N(c2nc3ccc(Cl)cc3s2)C1c1ccco1)c1ccco1 (stereo not given)	5	36*	8	9	0	12	-23
C[C@]12c3[nH]c4ccc(Cl)cc4c3CCN1C(=O)[C@@H](CC(=O)NCc1cccc(C(F)(F)F)c1)C[C@@H]2C(=O)N1CCOCC1	11	27	4	3	0	31	-30
CCOc1ccc(C=NNC(=O)CC(=O)NCc2ccccc2)cc1	/	/	/	1	/	/	/
Cc1cc(C)c2c(=O)[nH]cnc2n1	8	64*	-5	3	0	25	-14
Cc1nn(C)cc1C=NNC(=S)Nc1ccc(Cl)cc1Cl	/	/	/	2	/	/	/
O=S(=O)(Nc1ccc(O)c2ccccc12)c1cccs1	-15	51*	9	2	2.7*	36	31
N#Cc1c(SCC(=O)Nc2nc3ccc(Br)cc3s2)sc2c(O)cc(=O)[nH]c12	-1	34	12	/	0	1	45
O=C1NC(=S)N/C1=C/c1cc2c(cc1[N+](=O)[O-])OCO2	0	-67	7	/	0	0	-37*
O=C(CN1CCc2ccccc2C1)Nc1ccccc1Cl	-6	-5	0	2	0	-5	/
Cc1cc2nc(N3C(=O)CNC3=S)sc2cc1C	-22	-5	1	/	-1	-18	/
O/C=c1\ccc2cccc3nc(C(F)(F)F)nc1c23	-22	40*	-187	17	0	10	21
Cc1cccn2c(=O)c3cc(C(N)=S)c(=N)n(CCCN4CCOCC4)c3nc12	6	-54	-21	-12	-1	45	-13
Cc1csc(SCc2nc3scc(-c4ccccc4)c3c(=O)[nH]2)n1	-1	-3	1	3	0	-4	/
CCCCCc1ccc(-c2cn(Cc3ccc(C(=O)c4ccccc4)cc3)nn2)cc1	-20	-6	3	3	0	-7	/
CCON=C(C)c1c(O)c(CC)c(-c2ccccc2)n(-c2ccccc2)c1=O	/	/	/	3	/	/	/
CCOC(=O)c1ccc(NC(=O)CSc2n[nH]c(-c3ccncc3)n2)cc1	-3	40*	5	-2	0	23	50
COC(=O)c1ccc(NC(=O)CSc2n[nH]c(-c3ccncc3)n2)cc1	15	36*	11	3	0	38	43
Cc1cc(NC(=S)NC(=O)c2ccccc2)ccc1-c1cc2ccccc2oc1=O	0	-47	-8	0	0	12	-14
CNc1cc(C)c(C#N)c2nc3ccccc3n12	-1	0	14	i	0	-5	/
